{"source": "ChEMBL document CHEMBL2390869", "about": "“Evolution of novel tricyclic CRTh2 receptor antagonists from a (E)-2-cyano-3-(1H-indol-3-yl)acrylamide scaffold” (Bioorg Med Chem Lett, 2013)", "key": {"[1]": {"assay": "Stability in simulated gastric fluid after 1hr by LC/MS analysis", "format": "physicochemical", "details": "read-out: Stability", "in_short": "(§1)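 Compound incubated in simulated gastric fluid for 1 h or simulated intestinal fluid for 4 h. Unchanged parent recovered and measured by LC–MS, expressed as % parent.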"}, "[2]": {"assay": "Stability in simulated intestinal fluid after 4 hrs by LC/MS analysis", "format": "physicochemical", "details": "read-out: Stability", "in_short": "as §1"}, "[3]": {"assay": "Cmax in Wistar rat at 10 mg/kg, po and 1 mg/kg, iv", "format": "ADME, organism-based", "details": "in vivo", "in_short": "(§2)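 Single doses given to three male Wistar rats per route: 10 mg/kg orally and 1 mg/kg intravenously, as a solution in 20% propyleneglycol/80% buffer. Plasma PK parameters were derived. CL, terminal T1/2 and Vss come from the intravenous arm. AUC0–last comes from the oral arm.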"}, "[4]": {"assay": "AUC (0 to last) in Wistar rat at 10 mg/kg, po", "format": "ADME, organism-based", "set-up": "time 0 - last, dose 10 mg/kg, route oral", "details": "plasma", "in_short": "as §2"}, "[5]": {"assay": "Metabolic stability in human plasma assessed as compound remaining after 4 hrs", "format": "ADME, cell-free", "details": "read-out: Stability", "in_short": "(§3)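 Compound incubated in rat and human plasma for up to 4 h. Unchanged parent quantified by LC–MS, reported as % parent remaining at 4 h plus elimination half-life.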"}, "[6]": {"target": "T1, Prostaglandin E2 receptor EP3 subtype (Homo sapiens, UniProt P43115)", "T1 sequence (P43115 whole entry)": "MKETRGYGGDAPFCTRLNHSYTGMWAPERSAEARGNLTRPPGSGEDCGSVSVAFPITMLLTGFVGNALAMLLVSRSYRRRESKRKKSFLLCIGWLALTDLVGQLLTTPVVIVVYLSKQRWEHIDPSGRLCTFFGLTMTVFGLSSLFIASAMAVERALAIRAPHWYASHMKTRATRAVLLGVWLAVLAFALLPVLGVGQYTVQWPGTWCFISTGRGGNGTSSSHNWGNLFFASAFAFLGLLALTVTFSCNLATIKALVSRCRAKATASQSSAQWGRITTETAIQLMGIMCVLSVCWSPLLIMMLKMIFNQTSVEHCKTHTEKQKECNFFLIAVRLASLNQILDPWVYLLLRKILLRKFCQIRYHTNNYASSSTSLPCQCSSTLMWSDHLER", "assay": "Antagonist activity at human EP3 receptor assessed as inhibition of PGE2-induced Ca2+ mobilization by FLIPR assay", "format": "functional", "in_short": "(§4)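 Antagonism measured as inhibition of agonist-induced Ca2+ mobilization by FLIPR: PGE2 as agonist for human EP1 and EP3, U46619 as agonist for human TP. Values are IC50.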"}, "[7]": {"assay": "Solubility of the compound in buffer at pH 4", "format": "physicochemical", "in_short": "(§5)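 Solubility measured in buffered aqueous solution at pH 4 and pH 7, and in water, where the final pH of the aqueous solution was 4.6.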"}, "[8]": {"assay": "Clearance in Wistar rat at 10 mg/kg, po and 1 mg/kg, iv", "format": "ADME, organism-based", "details": "in vivo", "in_short": "as §2"}, "[9]": {"target": "Prostaglandin E2 receptor EP4 subtype (Homo sapiens, UniProt P35408)", "sequence (P35408 whole entry)": "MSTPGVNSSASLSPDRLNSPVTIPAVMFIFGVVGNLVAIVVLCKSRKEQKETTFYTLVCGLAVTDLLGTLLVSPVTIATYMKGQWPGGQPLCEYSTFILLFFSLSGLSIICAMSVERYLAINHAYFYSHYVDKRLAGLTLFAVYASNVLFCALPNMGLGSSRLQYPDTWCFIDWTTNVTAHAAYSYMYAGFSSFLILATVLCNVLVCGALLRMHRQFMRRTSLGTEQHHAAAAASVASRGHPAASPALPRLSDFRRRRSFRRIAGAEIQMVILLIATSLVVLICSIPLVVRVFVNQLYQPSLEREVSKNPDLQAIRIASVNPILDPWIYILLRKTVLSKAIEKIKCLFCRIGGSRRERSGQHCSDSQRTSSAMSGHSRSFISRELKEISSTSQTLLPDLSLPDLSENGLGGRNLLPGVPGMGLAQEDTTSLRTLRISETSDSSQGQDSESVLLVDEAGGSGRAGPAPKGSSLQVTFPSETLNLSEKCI", "assay": "Inhibition of PGE2 binding to human EP4 receptor"}, "[10]": {"assay": "Intrinsic clearance in human liver microsomes assessed per mg of protein", "format": "ADME, Microsome", "details": "read-out: CLH", "in_short": "(§6)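 Intrinsic clearance determined in human and rat liver microsomes (per mg protein) and in rat hepatocytes (per 10⁶ cells).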"}, "[11]": {"target": "T2, Prostaglandin D2 receptor 2 (Homo sapiens, UniProt Q9Y5Y4)", "T2 sequence (Q9Y5Y4 whole entry)": "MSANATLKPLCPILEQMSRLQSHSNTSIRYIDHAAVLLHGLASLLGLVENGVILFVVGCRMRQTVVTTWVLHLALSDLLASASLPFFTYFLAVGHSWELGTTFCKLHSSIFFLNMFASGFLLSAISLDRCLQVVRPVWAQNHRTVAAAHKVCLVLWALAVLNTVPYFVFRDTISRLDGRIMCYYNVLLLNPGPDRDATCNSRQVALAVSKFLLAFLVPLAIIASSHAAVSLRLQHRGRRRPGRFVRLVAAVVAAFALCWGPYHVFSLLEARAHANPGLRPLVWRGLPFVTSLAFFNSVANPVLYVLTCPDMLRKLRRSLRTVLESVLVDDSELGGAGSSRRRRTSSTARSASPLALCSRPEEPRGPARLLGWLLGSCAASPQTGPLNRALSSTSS", "assay": "Displacement of [3H]PGD2 from human CRTh2 receptor in presence of human serum albumin", "in_short": "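Human CRTh2 binding assay run with 0.5% human serum albumin added to the assay buffer to mimic binding to blood proteins. IC50 is reported as the mean of at least three experiments.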"}, "Cytochrome P450 2C9": {"target": "Cytochrome P450 2C9 (Homo sapiens, UniProt P11712)", "sequence (P11712 whole entry)": "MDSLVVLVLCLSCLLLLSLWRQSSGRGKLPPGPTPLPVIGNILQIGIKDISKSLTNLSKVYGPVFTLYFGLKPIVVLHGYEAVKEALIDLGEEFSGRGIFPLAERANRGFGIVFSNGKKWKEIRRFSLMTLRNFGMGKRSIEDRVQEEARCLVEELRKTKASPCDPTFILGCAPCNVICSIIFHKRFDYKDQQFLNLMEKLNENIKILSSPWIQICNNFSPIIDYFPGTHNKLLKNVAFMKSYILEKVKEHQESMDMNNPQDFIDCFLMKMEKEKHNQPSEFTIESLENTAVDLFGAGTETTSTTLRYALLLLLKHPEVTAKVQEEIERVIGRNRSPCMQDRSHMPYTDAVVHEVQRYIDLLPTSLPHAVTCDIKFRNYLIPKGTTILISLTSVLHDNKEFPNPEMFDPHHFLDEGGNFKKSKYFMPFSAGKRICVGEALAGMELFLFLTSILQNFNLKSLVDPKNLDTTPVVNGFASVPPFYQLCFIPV", "assay": "Inhibition of CYP2C9 (unknown origin)", "format": "ADME"}, "[12]": {"assay": "Solubility of the compound in buffer at pH 7", "format": "physicochemical", "in_short": "as §5"}, "[13]": {"target": "T3, Prostaglandin D2 receptor (Homo sapiens, UniProt Q13258)", "T3 sequence (Q13258 whole entry)": "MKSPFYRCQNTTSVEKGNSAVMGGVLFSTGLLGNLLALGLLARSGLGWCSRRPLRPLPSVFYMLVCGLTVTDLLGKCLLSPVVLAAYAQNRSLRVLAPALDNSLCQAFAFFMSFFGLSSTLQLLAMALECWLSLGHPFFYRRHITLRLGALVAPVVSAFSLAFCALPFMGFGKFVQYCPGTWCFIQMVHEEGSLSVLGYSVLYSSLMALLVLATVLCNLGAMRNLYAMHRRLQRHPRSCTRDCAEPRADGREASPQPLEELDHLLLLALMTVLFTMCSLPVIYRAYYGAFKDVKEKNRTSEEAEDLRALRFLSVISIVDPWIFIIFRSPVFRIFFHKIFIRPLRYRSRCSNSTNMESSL", "assay": "Inhibition of PGD2 binding to human DP1 receptor"}, "Cytochrome P450 2D6": {"target": "Cytochrome P450 2D6 (Homo sapiens, UniProt P10635)", "sequence (P10635 whole entry)": "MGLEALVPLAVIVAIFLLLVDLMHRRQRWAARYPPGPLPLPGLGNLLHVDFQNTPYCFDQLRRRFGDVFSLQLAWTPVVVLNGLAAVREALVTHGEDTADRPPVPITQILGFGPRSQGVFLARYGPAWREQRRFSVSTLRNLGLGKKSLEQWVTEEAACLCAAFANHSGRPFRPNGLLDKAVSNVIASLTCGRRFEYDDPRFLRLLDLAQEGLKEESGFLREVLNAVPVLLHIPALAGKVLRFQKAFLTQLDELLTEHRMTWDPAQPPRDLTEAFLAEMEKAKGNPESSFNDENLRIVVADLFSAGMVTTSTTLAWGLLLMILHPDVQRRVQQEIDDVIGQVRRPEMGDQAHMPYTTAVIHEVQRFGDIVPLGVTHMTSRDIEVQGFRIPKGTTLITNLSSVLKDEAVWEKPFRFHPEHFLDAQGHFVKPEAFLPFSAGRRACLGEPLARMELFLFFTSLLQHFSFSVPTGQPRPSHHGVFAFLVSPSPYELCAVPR", "assay": "Inhibition of CYP2D6 (unknown origin)", "format": "ADME"}, "[14]": {"target": "Prostaglandin E2 receptor EP2 subtype (Homo sapiens, UniProt P43116)", "sequence (P43116 whole entry)": "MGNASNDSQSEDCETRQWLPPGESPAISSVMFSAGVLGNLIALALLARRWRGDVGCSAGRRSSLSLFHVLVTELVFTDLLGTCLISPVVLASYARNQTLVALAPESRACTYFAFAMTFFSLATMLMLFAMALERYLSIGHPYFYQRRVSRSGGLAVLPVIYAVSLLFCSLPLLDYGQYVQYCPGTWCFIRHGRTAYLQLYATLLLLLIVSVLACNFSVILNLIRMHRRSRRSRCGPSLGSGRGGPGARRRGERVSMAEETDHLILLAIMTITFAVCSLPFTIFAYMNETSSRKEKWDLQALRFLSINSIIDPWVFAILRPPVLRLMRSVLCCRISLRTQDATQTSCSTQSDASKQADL", "assay": "Inhibition of PGE2 binding to human EP2 receptor"}, "Thromboxane A2 receptor": {"target": "T4, Thromboxane A2 receptor (Homo sapiens, UniProt P21731)", "T4 sequence (P21731 whole entry)": "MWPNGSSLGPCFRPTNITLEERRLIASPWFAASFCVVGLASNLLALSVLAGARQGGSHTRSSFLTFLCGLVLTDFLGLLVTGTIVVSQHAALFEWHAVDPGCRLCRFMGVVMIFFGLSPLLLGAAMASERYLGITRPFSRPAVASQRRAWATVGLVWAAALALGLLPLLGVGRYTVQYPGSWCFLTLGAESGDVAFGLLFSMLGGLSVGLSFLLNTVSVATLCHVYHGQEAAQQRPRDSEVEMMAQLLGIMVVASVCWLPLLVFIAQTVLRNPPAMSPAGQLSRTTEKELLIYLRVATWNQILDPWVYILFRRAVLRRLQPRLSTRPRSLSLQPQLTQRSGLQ", "assay": "Antagonist activity at human TP2 receptor assessed as inhibition of U46619-induced Ca2+ mobilization by FLIPR assay", "format": "functional", "in_short": "as §4"}, "[15]": {"assay": "Aqueous solubility of the compound in water at pH 4.6", "format": "physicochemical", "in_short": "as §5"}, "[16]": {"assay": "Intrinsic clearance in rat hepatocytes measured per 10^6 cells", "format": "ADME, cell-based, Hepatocyte", "details": "read-out: CLH", "in_short": "as §6"}, "[17]": {"assay": "Lipophilicity, log D of the compound at pH 7.4", "format": "physicochemical", "details": "buffer"}, "[18]": {"assay": "Oral bioavailability in Wistar rat at 10 mg/kg", "format": "ADME, organism-based", "details": "in vivo", "in_short": "as §2"}, "[19]": {"target": "T2, Prostaglandin D2 receptor 2", "assay": "Displacement of [3H]PGD2 from human CRTh2 receptor", "in_short": "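Human CRTh2 binding assay run in assay buffer. IC50 reported as the mean of at least three experiments.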"}, "[20]": {"assay": "Volume of distribution at steady state in Wistar rat at 10 mg/kg, po and 1 mg/kg, iv", "format": "ADME, organism-based", "details": "in vivo, read-out: Vdss", "in_short": "as §2"}, "[21]": {"assay": "Metabolic stability in rat plasma assessed as compound remaining after 4 hrs", "format": "ADME, cell-free", "details": "read-out: Stability", "in_short": "as §3"}, "[22]": {"assay": "Intrinsic clearance in rat liver microsomes assessed per mg of protein", "format": "ADME, Microsome", "details": "read-out: CLH", "in_short": "as §6"}, "[23]": {"assay": "Half life in rat plasma", "format": "ADME, cell-free", "in_short": "as §3"}, "Cytochrome P450 3A4": {"target": "Cytochrome P450 3A4 (Homo sapiens, UniProt P08684)", "sequence (P08684 whole entry)": "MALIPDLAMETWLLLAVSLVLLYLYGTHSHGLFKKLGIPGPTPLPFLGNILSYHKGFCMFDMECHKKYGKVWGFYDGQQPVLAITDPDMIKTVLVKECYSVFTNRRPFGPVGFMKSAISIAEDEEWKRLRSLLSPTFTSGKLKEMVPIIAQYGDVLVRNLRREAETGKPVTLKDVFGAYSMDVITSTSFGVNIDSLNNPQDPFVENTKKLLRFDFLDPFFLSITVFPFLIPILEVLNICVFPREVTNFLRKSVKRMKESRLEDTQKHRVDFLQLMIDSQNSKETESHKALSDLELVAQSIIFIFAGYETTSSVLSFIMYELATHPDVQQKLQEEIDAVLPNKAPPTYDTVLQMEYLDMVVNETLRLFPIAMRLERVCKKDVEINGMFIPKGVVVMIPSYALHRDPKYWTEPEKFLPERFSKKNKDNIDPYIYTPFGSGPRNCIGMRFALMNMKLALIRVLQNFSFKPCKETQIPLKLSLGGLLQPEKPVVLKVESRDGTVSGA", "assay": "Inhibition of CYP3A4 (unknown origin)", "format": "ADME"}, "[24]": {"target": "T5, Prostaglandin E2 receptor EP1 subtype (Homo sapiens, UniProt P34995)", "T5 sequence (P34995 whole entry)": "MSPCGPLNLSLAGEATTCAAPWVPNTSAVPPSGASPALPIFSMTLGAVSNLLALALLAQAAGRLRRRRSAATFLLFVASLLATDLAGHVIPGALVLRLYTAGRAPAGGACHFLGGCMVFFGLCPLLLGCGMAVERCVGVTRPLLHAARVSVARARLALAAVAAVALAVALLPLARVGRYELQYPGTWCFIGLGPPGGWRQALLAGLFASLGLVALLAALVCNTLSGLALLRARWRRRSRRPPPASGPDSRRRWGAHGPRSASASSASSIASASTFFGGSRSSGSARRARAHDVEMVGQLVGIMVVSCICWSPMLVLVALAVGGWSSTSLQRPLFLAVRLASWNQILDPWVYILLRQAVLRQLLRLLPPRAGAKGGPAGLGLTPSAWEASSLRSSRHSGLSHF", "assay": "Antagonist activity at human EP1 receptor assessed as inhibition of PGE2-induced Ca2+ mobilization by FLIPR assay", "format": "functional", "in_short": "as §4"}, "[25]": {"assay": "Half life in human plasma", "format": "ADME, cell-free", "in_short": "as §3"}, "[26]": {"assay": "Terminal half life in Wistar rat at 10 mg/kg, po and 1 mg/kg, iv", "format": "ADME, organism-based", "details": "in vivo, read-out: beta t1/2 (converted)", "in_short": "as §2"}}, "note": "pIC50: −log10 of the molar value."}
{"compound": "N#C/C(=C\\c1cn(CC(=O)O)c2ccccc12)C(=O)N1CCCc2ccccc21", "values": [{"measurement": "remaining at 1 h", "setting": "[1]", "result": 93, "unit": "%"}, {"measurement": "remaining at 4 h", "setting": "[2]", "result": 68, "unit": "%"}, {"measurement": "Cmax", "setting": "[3]", "result": 213, "unit": "ng/mL"}, {"measurement": "AUC(0-t)", "setting": "[4]", "result": 2200, "unit": "ng·h/mL"}, {"measurement": "remaining at 4 h", "setting": "[5]", "result": 95, "unit": "%"}, {"measurement": "pIC50", "setting": "[6]", "result": "< 5.00"}, {"measurement": "solubility", "setting": "[7]", "result": 7, "unit": "µg/mL"}, {"measurement": "clearance", "setting": "[8]", "result": 14, "unit": "mL/min/kg"}, {"measurement": "pIC50", "setting": "[9]", "result": "< 5.00"}, {"measurement": "microsomal CLint", "setting": "[10]", "result": 6, "unit": "µL/min/mg"}, {"measurement": "pIC50", "setting": "[11]", "result": 8.00}, {"measurement": "pIC50", "setting": "Cytochrome P450 2C9", "result": "< 5.00"}, {"measurement": "solubility", "setting": "[12]", "result": 670, "unit": "µg/mL"}, {"measurement": "pIC50", "setting": "[13]", "result": 5.09}, {"measurement": "pIC50", "setting": "Cytochrome P450 2D6", "result": "< 5.00"}, {"measurement": "pIC50", "setting": "[14]", "result": "< 5.00"}, {"measurement": "pIC50", "setting": "Thromboxane A2 receptor", "result": "< 4.60"}, {"measurement": "solubility", "setting": "[15]", "result": 17, "unit": "µg/mL"}, {"measurement": "hepatocyte CLint", "setting": "[16]", "result": 11, "unit": "µL/min/1e6 cells"}, {"measurement": "logD", "setting": "[17]", "result": -0.4}, {"measurement": "bioavailability", "setting": "[18]", "result": 18, "unit": "%"}, {"measurement": "pIC50", "setting": "[19]", "result": 7.85}, {"measurement": "Vd", "setting": "[20]", "result": 0.7, "unit": "L/kg"}, {"measurement": "remaining at 4 h", "setting": "[21]", "result": 90, "unit": "%"}, {"measurement": "microsomal CLint", "setting": "[22]", "result": 32, "unit": "µL/min/mg"}, {"measurement": "half-life", "setting": "[23]", "result": "> 4", "unit": "h"}, {"measurement": "pIC50", "setting": "Cytochrome P450 3A4", "result": "< 5.00"}, {"measurement": "pIC50", "setting": "[24]", "result": "< 5.00"}, {"measurement": "half-life", "setting": "[25]", "result": "> 4", "unit": "h"}, {"measurement": "half-life", "setting": "[26]", "result": 1, "unit": "h"}]}
